SMILES strings stand for the structures. Activity calls are given as the source filed them. No cut-off for these calls is given here.

Data set [1] deals with HL-60. The data set is described as follows: Induction of apoptosis in human HL-60 cells assessed as necrotic cells at 8 uM incubated for 24 hrs by propidium iodide and annexin-V FITC staining based FACS analysis (reference value: 0.5 %). It is filed as functional.
A short description of data set [2]: Toxicity in mouse LL/2 cells inoculated C57BL/6J mouse assessed as effect on body weight by measuring initial body weight at 100 mg/kg, ip administered for 12 days and measured for every 2 days (reference value: 18.6 +/- 0.8 g). It counts as organism-based. The following applies: in vivo, 288 h, time 12 day.
The subject of data set [3] is HL-60. The data set is described as follows: Induction of apoptosis in human HL-60 cells assessed as viable cells at 8 uM incubated for 24 hrs by propidium iodide and annexin-V FITC staining based FACS analysis (reference value: 92.05 %). Conditions: read-out: Activity. It is filed as functional.
A short description of data set [4]: Antitumor activity against mouse LL/2 cells inoculated in C57BL/6J mouse assessed as tumor growth inhibition at 100 mg/kg, ip administered for 12 days. It counts as functional, Lewis lung carcinoma. More on the design: scale not given: the % may be the effect or the level left. The following applies: time 12 day.
Data set [5] deals with HL-60. The data set is described as follows: Induction of apoptosis in human HL-60 cells assessed as late apoptotic cells at 8 uM incubated for 24 hrs by propidium iodide and annexin-V FITC staining based FACS analysis (reference value: 4.2 %). It counts as functional.
Data set [6] has as its system HL-60. The data set is described as follows: Induction of apoptosis in human HL-60 cells assessed as necrotic cells at 1 uM incubated for 24 hrs by propidium iodide and annexin-V FITC staining based FACS analysis (reference value: 0.3 %). It is filed as functional.
Data set [7] concerns HL-60. The data set is described as follows: Induction of apoptosis in human HL-60 cells assessed as early apoptotic cells at 0.5 uM incubated for 24 hrs by propidium iodide and annexin-V FITC staining based FACS analysis (reference value: 2.8 %). It is filed as functional.
The target of the next data set is Histone deacetylase 1 (Homo sapiens, UniProt Q13547). The data set is described as follows: Inhibition of HDAC1 in human HL-60 cells assessed as increase in Ac-H3 level at 0.5 to 2 uM incubated for 24 hrs by Western blot analysis. It counts as cell-based. The following applies: dose 0.5-2 µM. The method, boiled down: (§1)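 Compound given to HL-60 cells for 24 h at the stated concentrations, then lysed. Acetyl-histone H3 and acetyl-α-tubulin levels were read by Western blot, with total H3, α-tubulin or β-actin as references.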

The target in the next data set is Histone deacetylase 2 (Homo sapiens, UniProt Q92769). The data set is described as follows: Inhibition of HDAC2 in human HL-60 cells assessed as increase in Ac-H3 level at 0.5 to 2 uM incubated for 24 hrs by Western blot analysis. The following applies: dose 0.5-2 µM. It is filed as cell-based. Summed up: as §1
Data set [8] relates to HL-60. The data set is described as follows: Induction of apoptosis in human HL-60 cells assessed as cleavage of caspase-9 at 0.5 to 2 uM after 24 hrs Western blot analysis. It is filed as functional, cell-based. Conditions: dose 0.5-2 µM. The method, boiled down: (§2)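 HL-60 cells were treated for 24 h at the indicated concentrations, then analysed by Western blot. Blots were probed for cleavage of PARP and caspase-3, -8 and -9. Ac-H3, Ac-α-tubulin and β-actin were also detected, with β-actin as the loading reference.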

Data set [9] has as its system HL-60. The data set is described as follows: Induction of apoptosis in human HL-60 cells assessed as necrotic cells at 0.5 uM incubated for 24 hrs by propidium iodide and annexin-V FITC staining based FACS analysis (reference value: 0.3 %). It is filed as functional.
Data set [10] has as its system HL-60. The data set is described as follows: Induction of apoptosis in human HL-60 cells assessed as cleavage of caspase-8 at 0.5 to 2 uM after 24 hrs Western blot analysis. The following applies: dose 0.5-2 µM. It is filed as functional, cell-based. Summed up:
as §2

Data set [11] concerns HL-60. The data set is described as follows: Induction of apoptosis in human HL-60 cells assessed as late apoptotic cells at 0.5 uM incubated for 24 hrs by propidium iodide and annexin-V FITC staining based FACS analysis (reference value: 4.8 %). It counts as functional.
Data set [12] deals with T1, Protein deacetylase HDAC6 (Homo sapiens) (UniProt Q9UBN7).
T1 sequence (whole entry): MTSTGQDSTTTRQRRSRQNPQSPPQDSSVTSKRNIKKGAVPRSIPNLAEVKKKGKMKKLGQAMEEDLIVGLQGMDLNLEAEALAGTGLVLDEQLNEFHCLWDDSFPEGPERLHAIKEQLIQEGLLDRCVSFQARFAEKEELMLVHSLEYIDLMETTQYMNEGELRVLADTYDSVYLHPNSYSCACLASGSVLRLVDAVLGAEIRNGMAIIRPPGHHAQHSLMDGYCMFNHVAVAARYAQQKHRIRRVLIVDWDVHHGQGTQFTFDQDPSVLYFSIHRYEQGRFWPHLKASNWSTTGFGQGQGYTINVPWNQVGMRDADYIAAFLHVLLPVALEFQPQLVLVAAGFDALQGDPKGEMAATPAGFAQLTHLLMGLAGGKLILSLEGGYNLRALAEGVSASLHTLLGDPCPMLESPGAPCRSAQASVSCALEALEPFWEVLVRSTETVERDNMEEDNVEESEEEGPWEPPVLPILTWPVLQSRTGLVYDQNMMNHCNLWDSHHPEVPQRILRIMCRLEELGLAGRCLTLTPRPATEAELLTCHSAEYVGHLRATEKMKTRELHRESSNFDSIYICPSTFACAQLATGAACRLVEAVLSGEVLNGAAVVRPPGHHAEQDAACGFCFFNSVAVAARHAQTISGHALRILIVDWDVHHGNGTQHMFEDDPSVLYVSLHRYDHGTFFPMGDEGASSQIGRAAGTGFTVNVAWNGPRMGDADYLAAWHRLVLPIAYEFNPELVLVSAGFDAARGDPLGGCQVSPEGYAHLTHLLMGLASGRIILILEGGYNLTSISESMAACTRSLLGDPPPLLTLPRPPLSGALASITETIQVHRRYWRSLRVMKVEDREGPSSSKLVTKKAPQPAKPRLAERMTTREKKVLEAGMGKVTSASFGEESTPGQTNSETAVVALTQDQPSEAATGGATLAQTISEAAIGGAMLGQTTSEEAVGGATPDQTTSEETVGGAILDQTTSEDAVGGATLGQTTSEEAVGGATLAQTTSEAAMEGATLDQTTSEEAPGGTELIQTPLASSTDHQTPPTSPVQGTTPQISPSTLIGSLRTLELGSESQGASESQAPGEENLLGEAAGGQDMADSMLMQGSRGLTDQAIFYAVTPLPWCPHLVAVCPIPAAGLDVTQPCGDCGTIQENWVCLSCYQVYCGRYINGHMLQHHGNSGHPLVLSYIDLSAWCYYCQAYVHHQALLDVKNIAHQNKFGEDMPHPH
The data set is described as follows: Inhibition of HDAC6 in human HL-60 cells assessed as increase in acetylated alpha tubulin level at 0.5 uM after 24 hrs by Western blot analysis. It counts as cell-based. The method, boiled down:
as §1

Data set [13] concerns the target Histone deacetylase 3 (Homo sapiens) (UniProt O15379). The data set is described as follows: Inhibition of HDAC3 in human HL-60 cells assessed as increase in Ac-H3 level at 0.5 to 2 uM incubated for 24 hrs by Western blot analysis. It is filed as cell-based. The following applies: dose 0.5-2 µM. The method, boiled down:
as §1

In data set [14] the test system is HL-60. The data set is described as follows: Induction of apoptosis in human HL-60 cells assessed as cleavage of caspase-3 at 0.5 to 2 uM after 24 hrs Western blot analysis. Conditions: dose 0.5-2 µM. It counts as functional, cell-based. The method, boiled down: as §2
Data set [15] deals with HL-60. The data set is described as follows: Induction of apoptosis in human HL-60 cells assessed as viable cells at 1 uM incubated for 24 hrs by propidium iodide and annexin-V FITC staining based FACS analysis (reference value: 92.5 %). It is filed as functional. The following applies: read-out: Activity.
Data set [16] deals with HL-60. The data set is described as follows: Induction of apoptosis in human HL-60 cells assessed as late apoptotic cells at 1 uM incubated for 24 hrs by propidium iodide and annexin-V FITC staining based FACS analysis (reference value: 4.2 %). It is filed as functional.

Sequence of Histone deacetylase 1 (Q13547 whole entry): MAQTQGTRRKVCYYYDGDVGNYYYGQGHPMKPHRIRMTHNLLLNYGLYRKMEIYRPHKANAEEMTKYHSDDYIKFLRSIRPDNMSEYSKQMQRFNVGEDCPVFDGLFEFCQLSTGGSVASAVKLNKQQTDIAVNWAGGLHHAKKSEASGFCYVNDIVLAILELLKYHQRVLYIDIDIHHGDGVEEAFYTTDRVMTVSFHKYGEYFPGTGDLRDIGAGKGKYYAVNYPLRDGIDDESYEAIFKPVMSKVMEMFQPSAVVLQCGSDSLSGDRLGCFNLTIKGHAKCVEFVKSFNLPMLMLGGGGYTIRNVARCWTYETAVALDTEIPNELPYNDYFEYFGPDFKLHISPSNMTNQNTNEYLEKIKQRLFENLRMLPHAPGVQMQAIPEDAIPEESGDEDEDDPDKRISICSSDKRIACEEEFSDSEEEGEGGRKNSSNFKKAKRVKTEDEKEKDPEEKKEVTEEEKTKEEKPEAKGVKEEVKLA
Sequence of Histone deacetylase 3 (Homo sapiens) (O15379 whole entry): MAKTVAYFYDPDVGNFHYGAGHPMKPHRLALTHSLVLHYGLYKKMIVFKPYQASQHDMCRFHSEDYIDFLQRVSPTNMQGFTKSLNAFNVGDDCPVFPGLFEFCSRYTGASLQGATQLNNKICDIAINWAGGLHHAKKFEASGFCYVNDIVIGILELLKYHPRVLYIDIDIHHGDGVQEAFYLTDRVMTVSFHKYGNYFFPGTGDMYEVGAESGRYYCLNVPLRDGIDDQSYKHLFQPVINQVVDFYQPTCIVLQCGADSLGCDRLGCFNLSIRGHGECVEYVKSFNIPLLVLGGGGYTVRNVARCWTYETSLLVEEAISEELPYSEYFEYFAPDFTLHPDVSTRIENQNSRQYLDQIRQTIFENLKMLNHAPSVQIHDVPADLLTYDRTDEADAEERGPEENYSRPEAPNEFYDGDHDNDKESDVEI
Sequence of Histone deacetylase 2 (Q92769 whole entry): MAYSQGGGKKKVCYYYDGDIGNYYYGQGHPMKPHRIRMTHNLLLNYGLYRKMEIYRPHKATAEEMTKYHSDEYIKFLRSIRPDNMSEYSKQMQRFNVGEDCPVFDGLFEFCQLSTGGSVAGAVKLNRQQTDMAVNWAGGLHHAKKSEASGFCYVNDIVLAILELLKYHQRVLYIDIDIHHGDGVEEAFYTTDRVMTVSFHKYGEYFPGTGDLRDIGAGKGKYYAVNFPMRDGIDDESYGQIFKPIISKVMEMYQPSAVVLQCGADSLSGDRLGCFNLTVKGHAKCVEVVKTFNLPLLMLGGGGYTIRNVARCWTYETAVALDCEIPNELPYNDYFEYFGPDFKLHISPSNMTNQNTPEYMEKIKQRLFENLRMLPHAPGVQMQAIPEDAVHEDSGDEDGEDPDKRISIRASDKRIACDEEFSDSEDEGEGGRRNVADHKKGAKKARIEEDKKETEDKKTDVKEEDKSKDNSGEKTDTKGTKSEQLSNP

As to `O=C(NCCS)/C(Cc1ccc(O)c(Br)c1)=N/O`, the Activity worked out at 3.3% in the data set with HL-60 [1], 18.6 g in [2], 62% in data set [4] and 25.1% with HL-60 [5]. The viability at 8 µM in the data set with HL-60 [3] was found to be 68.3%.

As for `O=C(CCNC(=O)/C(Cc1ccc(O)c(Br)c1)=N/O)NO`, the Activity with HL-60 [6] was found to be 0.5%; in the data set on HL-60 [7], 1.9%; in the data set on HL-60 [9], 0.2%; in the data set with HL-60 [11] it was 5.9%. Further, the inhibition entry (at Histone deacetylase 1; at Histone deacetylase 2; in data set [12]; in data set [13]) was “Active” throughout. Besides, the result in the data set with HL-60 [8], with HL-60 [10] and in the data set on HL-60 [14] was Active.

As to `O=C(NCCSSCCNC(=O)/C(Cc1ccc(O)c(Br)c1)=N/O)/C(Cc1ccc(O)c(Br)c1)=N/O` [PSAMMAPLIN A], the viability at 1 µM with HL-60 [15] came to 88.8%. In the data set on HL-60 [16], the Activity is on record as 7.8%.

The record behind these values is ChEMBL document CHEMBL4673384, “Studying Histone Deacetylase Inhibition and Apoptosis Induction of Psammaplin A Monomers with Modified Thiol Group” (ACS Med Chem Lett, 2021).
